Laboratory results reported in ChEMBL document CHEMBL3526053, “Species-dependent uptake of glycylsarcosine but not oseltamivir in Pichia pastoris expressing the rat, mouse, and human intestinal peptide transporter PEPT1” (Drug Metab Dispos, 2012).

Columns and labels:
[1] = substrate: CN(CC(=O)O)C(=O)CN; assay: Drug uptake in human HeLa cells expressing human PEPT1 measured at pH 6; assay type: ADME, cell-based
[2] = substrate: CN(CC(=O)O)C(=O)CN; assay: Activity at human recombinant PEPT1 expressed in Pichia pastoris GS115 after 30s by dual-channel liquid scintillation counting analysis; assay type: ADME
How it was run: (§1)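 [3H]GlySar concentration series 0.005-10 mM, 30-s uptake at 24°C in 100 mM potassium phosphate pH 6.5. Cells come from His+Mut+ GS115 transformants induced 20-24 h in methanol medium. Uptake is normalised to OD600. Data are fitted to Michaelis-Menten plus a first-order nonsaturable term (Kd), weighting unity. Parameters are mean ± SE (n=9).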

[3] = substrate: CN(CC(=O)O)C(=O)CN; assay: Drug uptake in Xenopus laevis oocytes expressing rat PEPT1 measured at pH 6; assay type: ADME, cell-based
[4] = substrate: CN(CC(=O)O)C(=O)CN; assay: Activity at rat recombinant PEPT1 expressed in Pichia pastoris GS115 after 30s by dual-channel liquid scintillation counting analysis; assay type: ADME; how it was run: as §1
[5] = substrate: CN(CC(=O)O)C(=O)CN; assay: Drug uptake in Xenopus laevis oocytes expressing mouse PEPT1 measured at pH 5.5 and -60 mV by two-electrode voltage-clamp electrophysiology; assay type: ADME, cell-based
[6] = substrate: CN(CC(=O)O)C(=O)CN; assay: Activity at mouse recombinant PEPT1 expressed in Pichia pastoris GS115 after 30s by dual-channel liquid scintillation counting analysis; assay type: ADME; how it was run: as §1

B1: Solute carrier family 15 member 1 (Homo sapiens) (protein)
chain: MGMSKSHSFFGYPLSIFFIVVNEFCERFSYYGMRAILILYFTNFISWDDNLSTAIYHTFVALCYLTPILGALIADSWLGKFKTIVSLSIVYTIGQAVTSVSSINDLTDHNHDGTPDSLPVHVVLSLIGLALIALGTGGIKPCVSAFGGDQFEEGQEKQRNRFFSIFYLAINAGSLLSTIITPMLRVQQCGIHSKQACYPLAFGVPAALMAVALIVFVLGSGMYKKFKPQGNIMGKVAKCIGFAIKNRFRHRSKAFPKREHWLDWAKEKYDERLISQIKMVTRVMFLYIPLPMFWALFDQQGSRWTLQATTMSGKIGALEIQPDQMQTVNAILIVIMVPIFDAVLYPLIAKCGFNFTSLKKMAVGMVLASMAFVVAAIVQVEIDKTLPVFPKGNEVQIKVLNIGNNTMNISLPGEMVTLGPMSQTNAFMTFDVNKLTRINISSPGSPVTAVTDDFKQGQRHTLLVWAPNHYQVVKDGLNQKPEKGENGIRFVNTFNELITITMSGKVYANISSYNASTYQFFPSGIKGFTISSTEIPPQCQPNFNTFYLEFGSAYTYIVQRKNDSCPEVKVFEDISANTVNMALQIPQYFLLTCGEVVFSVTGLEFSYSQAPSNMKSVLQAGWLLTVAVGNIIVLIVAGAGQFSKQWAEYILFAALLLVVCVIFAIMARFYTYINPAEIEAQFDEDEKKNRLEKSNPYFMSGANSQKQM
Km [1]: 290 µM
Km [2]: 860 µM

B2: Solute carrier family 15 member 1 (Rattus norvegicus) (protein)
chain: MGMSKSRGCFGYPLSIFFIVVNEFCERFSYYGMRALLVLYFRNFLGWDDDLSTAIYHTFVALCYLTPILGALIADSWLGKFKTIVSLSIVYTIGQAVISVSSINDLTDHDHDGSPNNLPLHVALSMIGLALIALGTGGIKPCVSAFGGDQFEEGQEKQRNRFFSIFYLAINAGSLLSTIITPILRVQQCGIHSQQACYPLAFGVPAALMAVALIVFVLGSGMYKKFQPQGNIMGKVAKCIRFAIKNRFRHRSKAFPKRNHWLDWAKEKYDERLISQIKIMTKVMFLYIPLPMFWALFDQQGSRWTLQATTMTGKIGTIEIQPDQMQTVNAILIVIMVPIVDAVVYPLIAKCGFNFTSLKKMTVGMFLASMAFVVAAIVQVEIDKTLPVFPSGNQVQIKVLNIGNNDMAVYFPGKNVTVAQMSQTDTFMTFDVDQLTSINVSSPGSPGVTTVAHEFEPGHRHTLLVWGPNLYRVVKDGLNQKPEKGENGIRFVSTLNEMITIKMSGKVYENVTSHSASNYQFFPSGQKDYTINTTEIAPNCSSDFKSSNLDFGSAYTYVIRSRASDGCLEVKEFEDIPPNTVNMALQIPQYFLLTCGEVVFSVTGLEFSYSQAPSNMKSVLQAGWLLTVAIGNIIVLIVAEAGHFDKQWAEYVLFASLLLVVCIIFAIMARFYTYINPAEIEAQFDEDEKKKGVGKENPYSSLEPVSQTNM
Km [3]: 240 µM
Km [4]: 160 µM

B3: Solute carrier family 15 member 1 (Mus musculus) (protein)
chain: MGMSKSRGCFGYPLSIFFIVVNEFCERFSYYGMRALLVLYFRNFLGWDDNLSTAIYHTFVALCYLTPILGALIADSWLGKFKTIVSLSIVYTIGQAVISVSSINDLTDHDHNGSPDSLPVHVALSMVGLALIALGTGGIKPCVSAFGGDQFEEGQEKQRNRFFSIFYLAINGGSLLSTIITPILRVQQCGIHSQQACYPLAFGVPAALMAVALIVFVLGSGMYKKFQPQGNIMGKVAKCIGFAIKNRFRHRSKAYPKREHWLDWAKEKYDERLISQIKMVTKVMFLYIPLPMFWALFDQQGSRWTLQATTMNGKIGAIEIQPDQMQTVNAILIVIMVPIVDAVVYPLIAKCGFNFTSLKKMTVGMFLASMAFVVAAIVQVEIDKTLPVFPGGNQVQIKVLNIGNNNMTVHFPGNSVTLAQMSQTDTFMTFDIDKLTSINISSSGSPGVTTVAHDFEQGHRHTLLVWNPSQYRVVKDGLNQKPEKGENGIRFVNTLNEMVTIKMSGKVYENVTSHNASGYQFFPSGEKQYTINTTAVAPTCLTDFKSSNLDFGSAYTYVIRRASDGCLEVKEFEDIPPNTVNMALQIPQYFLLTCGEVVFSVTGLEFSYSQAPSNMKSVLQAGWLLTVAVGNIIVLIVAGAGHFPKQWAEYILFASLLLVVCVIFAIMARFYTYINPAEIEAQFDEDEKKKGIGKENPYSSLEPVSQTNM
Km [5]: 750 µM
Km [6]: 300 µM
